# Assay results pooled from the literature.
# Lines come from different studies, so protocols differ.
# Cell line: SN12C
# Effect on: cell growth or viability
Structure (SMILES),method,concentration,time,endpoint,result
COc1cc(-c2ccc(-c3ccc(C(=N)N)nc3)s2)cc(OC)c1OC,,,,GI50,2050 nM
Cc1cc(C)n(C(=S)[S][Au][PH](CCCCCC[PH]([Au][S]C(=S)n2nc(C)cc2C)(c2ccccc2)c2ccccc2)(c2ccccc2)c2ccccc2)n1,,,,GI50,479 nM
COc1ccc(C(=O)/C=C/c2ccc(Cl)c(Cl)c2)cc1S(N)(=O)=O,SRB,,48 h,GI50,1400 nM
COc1ccc(-c2ccc(-c3ccc(C(=N)N)nc3)s2)cc1Cl,,,,GI50,1790 nM
COc1cccc(Oc2ccccc2NC(=O)CNC(=O)c2cccc3ccccc23)c1,SRB,,48 h,GI50,1450 nM
CC[C@@]1(O)C(=O)OCc2c1cc1n(c2=O)Cc2cc3ccccc3nc2-1,SRB,,,GI50,20 nM
COc1ccc(C(=O)/C=C/c2cccc(Br)c2)cc1S(N)(=O)=O,SRB,10 µM,,inhibition,179%
S=C([S][Au-][P+](CCCCCC[P+]([Au-][S]C(=S)n1cccn1)(c1ccccc1)c1ccccc1)(c1ccccc1)c1ccccc1)n1cccn1,,,,GI50,1950 nM
